The text below walks through data of ChEMBL document CHEMBL4382230, “Structure-activity relationships, biological evaluation and structural studies of novel pyrrolonaphthoxazepines as antitumor agents” (Eur J Med Chem, 2019).

For data set [1], the system named is HL-60. Kind of data set: Cytotoxicity against human HL60 cells assessed as reduction in cell viability after 72 hrs by alamar blue assay. As to conditions: HL-60, 72 h. The data set is classed as functional, cell-based. Put shortly:
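HL-60 at 300,000 cells/ml treated in triplicate with compound or vehicle (0.1% v/v DMSO) for 72 h. Cells then incubated in 10% (v/v) AlamarBlue and fluorescence read at excitation 544 nm, emission 590 nm. IC50 is the mean of at least three separate determinations.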
For orientation: Resazurin is reduced to fluorescent resorufin, in cell work by metabolically active cells.

The test system of data set [2] is GISTT1. Nature of the data set: Cytotoxicity against human GISTT1 cells assessed as reduction in cell viability at 1 uM after 48 hrs by alamar blue assay. It is filed as functional, cell-based. A digest of the protocol:
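GIST-T1 seeded at 4000 cells/well, exposed to 1 or 10 μM for 48 h; viability read by AlamarBlue.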

Data set [3] deals with HL-60. Kind of data set: Cell cycle arrest in human HL60 cells assessed as accumulation of cells at G2/M phase at 10 uM after 24 hrs by propidium iodide staining-based flow cytometric analysis. The data set is classed as functional. Put shortly:
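HL-60 exposed to 10 μM for 24 h, vehicle 0.1% DMSO. Cells plated at 2×10^5 cells/mL, stained in PBS with 0.1% sodium citrate, 0.1% NP40 and propidium iodide for 30 min at room temperature in the dark. DNA content by flow cytometry; G2/M fraction reported.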
On the technique in general: Flow cytometry measures light scatter and fluorescence of single cells or particles in a stream.

Data set [4] has as its system A2780. Nature of the data set: Cytotoxicity against human A2780 cells after 48 hrs by MTT assay. It is filed as functional, cell-based. As to conditions: A2780, 48 h. A digest of the protocol:
(§1)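 Cells seeded at 12,000 to 17,000 per well depending on line, incubated overnight, then given serial dilutions of ligand for 48 h. MTT at 2.5 mg/mL added for 4 h at 37 °C, formazan solubilized overnight (10% SDS, 45% dimethylformamide, pH 5.5), absorbance read at 595/690 nm. IC50 from log-dose response curves; mean ± SE of three independent assays.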
Background: Tetrazolium dyes change colour on reduction, which living cells bring about.

Data set [5] can be described thus: Cytotoxicity against human A2780AD cells after 48 hrs by MTT assay. The data set is classed as functional, cell-based. Put shortly: as §1
The test system of data set [6] is NIH3T3. Kind of data set: Cytotoxicity against mouse NIH/3T3 cells harboring MDR G185 after 48 hrs by MTT assay. The data set is classed as functional, cell-based. As to conditions: NIH3T3, 48 h. A digest of the protocol: as §1
A short description of data set [7]: Ratio of IC50 for mouse NIH/3T3 cells harboring MDR G185 to IC50 for mouse NIH/3T3 cells. Put shortly: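 Relative resistance: IC50 in the P-gp overexpressing resistant line divided by IC50 in the parental line. Both IC50s came from the 48 h MTT assay (serial dilutions, absorbance at 595/690 nm, log-dose response curves, three independent assays).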
Data set [8] has as its system A549. Nature of the data set: Cytotoxicity against human A549 cells assessed as reduction in cell survival at 0.1 to 10 uM after 18 hrs by MTT assay. It is filed as functional, cell-based. Put shortly:
(§2)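 Seeded at 2,500 cells/well in medium with 10% serum. After adhesion, exposed to 0.1, 1 and 10 μM in medium with 5% serum for 18 h. Medium then replaced with fresh medium containing 1.2 mM MTT for 4 h; formazan dissolved in DMSO, absorbance at 540 nm. Results given as % of basal response.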

The subject of data set [9] is PC-9. Kind of data set: Cytotoxicity against human PC9 cells assessed as reduction in cell survival at 0.1 to 10 uM after 18 hrs by MTT assay. The data set is classed as functional, cell-based. A digest of the protocol: as §2
Data set [10] has as its system HCC827. Kind of data set: Cytotoxicity against human HCC827 cells assessed as reduction in cell survival at 0.1 to 10 uM after 18 hrs by MTT assay. The data set is classed as functional, cell-based. A digest of the protocol: as §2
In data set [11] the test system is HCC827. Kind of data set: Cytotoxicity against human HCC827 cells assessed as reduction in cell survival at 0.1 to 10 uM after 50 to 60 hrs by MTT assay. It is filed as functional, cell-based.
Data set [12] has as its system PC-9. Kind of data set: Induction of apoptosis in human PC9 cells assessed as increase in caspase-3 expression at 10 uM after 18 hrs by Western blot analysis. It is filed as functional, cell-based. Put shortly:
(§3)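 PC9 and HCC827 maintained in DMEM with 10% FBS, then exposed to 10 μM compound for 18 h in 5% serum. Caspase 3 activation and cell cycle proteins examined by western blot.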

For data set [13], the system named is HCC827. Nature of the data set: Induction of apoptosis in human HCC827 cells assessed as increase in p21 expression at 10 uM after 18 hrs by Western blot analysis. The data set is classed as functional, cell-based. Put shortly: as §3
Data set [14] concerns Ca9-22. Nature of the data set: Cytotoxicity against human Ca9-22 cells after 48 hrs by MTT assay. It is filed as functional, cell-based. As to conditions: Ca9-22, 48 h.
Data set [15] relates to Ca9-22. Nature of the data set: Cytotoxicity against human Ca9-22 cells after 72 hrs by MTT assay. The data set is classed as functional, cell-based. As to conditions: Ca9-22, 72 h.
The test system of data set [16] is Ca9-22. Nature of the data set: Induction of apoptosis in human Ca9-22 cells at 500 nM after 48 hrs by Annexin V/propidium iodide staining-based flow cytometric analysis relative to control. It is filed as functional, cell-based. Put shortly: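 Seeding density: NCI-H929 and Ca9.22 at 30×10^4 cells/mL, SCC4 at 15×10^4 cells/mL. Cells exposed 48 h to compound (500 nM; 50 μM in SCC4 for one compound) or vehicle (1% EtOH v/v). Annexin V/PI staining, flow cytometry, 10,000 cells gated on vehicle-treated cells. Three independent experiments, mean ± S.E.M, T-test.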

The test system of data set [17] is HL-60. Nature of the data set: Induction of autophagy in human HL60 cells assessed as increase in LC3B-2 levels at 10 uM after 105 mins in presence of lysosomal inhibitor chloroquine by immunoblot analysis. The data set is classed as functional, cell-based. A digest of the protocol:
(§4)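 HL-60 in serum-supplemented RPMI 1640, or starved in Earle's Balanced Salts for 15 min beforehand, then treated with 10 μM compound with or without 40 μM chloroquine for 1 h 45 min or 16 h. LC3B-II measured by immunoblot, densitometry normalized to actin, three independent experiments, Student's T-test.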

The subject of data set [18] is HL-60. Kind of data set: Induction of autophagy in serum starved human HL60 cells assessed as increase in LC3B-2 levels at 10 uM after 105 mins by immunoblot analysis. The data set is classed as functional, cell-based. Put shortly: as §4
Data set [19] is described as follows: Solubility of compound in pH 3 aqueous solution after 12 hrs by HPLC analysis. It is filed as physicochemical.
Data set [20] can be described thus: Chemical stability of compound in pH 3 aqueous solution assessed as compound remaining after 24 hrs by HPLC analysis. It is filed as physicochemical. The note with it: read-out: Stability.
Data set [21] has as its target Tubulin (Homo sapiens) (UniProt P68371+Q9H4B7+P0DPH7+P68366+Q13509+Q71U36+P04350+Q3ZCM7+P07437+P68363+Q9BQE3+Q6PEY2+Q13885+Q9BVA1+Q9BUF5). Nature of the data set: Displacement of podophyllotoxin from tubulin (unknown origin) by ultracentrifugation method. It is filed as protein-complex assay.

≈ marks a conversion by molar mass, not a printed value. Calls of active or inactive are those of the source. The calls are words filed in the database; no cut-off is given here.

In general, IC50 refers to the concentration that inhibits the measured activity by half. As a reminder, the solubility is how much of the substance goes into solution per volume. High values mean much dissolved substance, low ones little dissolved substance. `CC(=O)OC1=C(c2cccc3ncccc23)Oc2cc3ccccc3cc2-n2cccc21`: the IC50 in [1] is 294 nM; in data set [4], 80 nM; in [5] it was 92 nM; in data set [6], 84 nM; in [14], 13400 nM; in data set [15], 4500 nM. Also, the result in [2], in data set [3], in data set [8], in data set [9], in data set [10] and in data set [12] was Active. The outcome in data set [13], in data set [17] and in data set [18] was Active. Besides, the “Ratio IC50” value in [7] is reported as 2. Moreover, the outcome in data set [11] and in data set [16] was inactive. In data set [19], this molecule gave a solubility at 12 h of 210 µM (≈ 88 µg/mL). Further, in data set [20], the remaining at 24 h worked out at 65%. Also, the inhibition result in [21] was “Active”.
